From ChEMBL document CHEMBL2163257 (J Med Chem, 2012)
Active and inactive are the calls of the source. The calls are words filed in the database; no cut-off is given here.

Molecular target: T1, Histamine H4 receptor (Homo sapiens, UniProt Q9H3N8)
Experiment: Agonist activity at human H4R-RGS19 Galphai2 Gbeta1gamma2 expressed in Sf9 cells by steady state GTPase activity assay relative to histamine
Assay type: functional
Conditions: not given
Procedure, shortened: (§1)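 Sf9 membranes coexpressing hH4R-RGS19 with Gαi2 and Gβ1γ2 were assayed for GTP hydrolysis with 5.0 mM MgCl2 and 100 mM NaCl (final), 100 nM GTP, 50 mM Tris-HCl pH 7.4. Ligands spanned 0.1 nM–1 mM. Preincubation was 2 min, then 20 min at 25 °C with [γ-32P]GTP or [γ-33P]GTP. Charcoal quench; Pi counted. Sigmoidal nonlinear regression; efficacy relative to histamine.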

T1 sequence (Q9H3N8 whole entry): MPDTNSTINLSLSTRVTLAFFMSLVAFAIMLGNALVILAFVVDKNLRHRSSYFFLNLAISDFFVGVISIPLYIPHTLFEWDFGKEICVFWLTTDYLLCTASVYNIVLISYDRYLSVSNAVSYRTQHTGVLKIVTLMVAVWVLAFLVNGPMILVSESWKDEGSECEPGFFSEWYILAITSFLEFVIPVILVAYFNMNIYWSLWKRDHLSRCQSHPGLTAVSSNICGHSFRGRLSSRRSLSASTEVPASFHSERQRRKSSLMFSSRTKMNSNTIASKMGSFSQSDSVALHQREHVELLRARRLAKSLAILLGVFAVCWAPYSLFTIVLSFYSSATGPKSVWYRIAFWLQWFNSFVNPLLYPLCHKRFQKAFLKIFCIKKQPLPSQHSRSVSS

Row | Compound | Intrinsic activity
1 | N/C(=N\C(=O)CCCCCCC(=O)/N=C(\N)NCCCc1c[nH]cn1)NCCCc1c[nH]cn1 | 0.51
2 | N/C(=N\C(=O)CCCCCCCCC(=O)/N=C(\N)NCCCc1c[nH]cn1)NCCCc1c[nH]cn1 | 0.44
3 | Cc1nc(N)sc1CCCN/C(N)=N/C(=O)CCCCCCCCC(=O)/N=C(\N)NCCCc1c[nH]cn1 | 0.52
4 | N/C(=N\C(=O)CCCCC(=O)/N=C(\N)NCCCc1c[nH]cn1)NCCCc1c[nH]cn1 | 0.42

Test system: not listed separately
Experiment: Agonist activity at human H2R-C17Y-A271D Gsalphas mutant containing human H2 receptor E2 loop expressed in Sf9 cells by steady state GTPase activity assay
Assay type: functional
Conditions: not given
Procedure, shortened: (§2)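 Mutant H2R-Gsαs fusion proteins in Sf9 membranes were tested by steady-state GTPase hydrolysis: 1.0 mM MgCl2, 100 nM GTP, AppNHp/creatine phosphate regeneration, pH 7.4 Tris, 20 min at 25 °C with [γ-32P/33P]GTP, charcoal separation of Pi.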

Row | Compound | Activity
5 | Cc1nc(N)sc1CCCN/C(N)=N/C(=O)CCCCCCCCCCCCCCC(=O)/N=C(\N)NCCCc1sc(N)nc1C | Active
6 | N/C(=N\C(=O)CCCCCCCCC(=O)/N=C(\N)NCCCc1c[nH]cn1)NCCCc1c[nH]cn1 | Active
7 | Cc1nc(N)sc1CCCN/C(N)=N/C(=O)CCCCCCCCC(=O)/N=C(\N)NCCCc1c[nH]cn1 | Active
8 | N/C(=N\C(=O)CCCCCCC(=O)/N=C(\N)NCCCc1cnc(N)s1)NCCCc1cnc(N)s1 | Active

Molecular target: T1, Histamine H4 receptor
Experiment: Agonist activity at human H4R-RGS19 Galphai2 Gbeta1gamma2 expressed in Sf9 cells at 0.1 nM to 1 mM by steady state GTPase activity assay
Assay type: functional
Conditions: not given
Procedure, shortened: as §1

Row | Compound | EC50
9 | N/C(=N\C(=O)CCCCCCC(=O)/N=C(\N)NCCCc1c[nH]cn1)NCCCc1c[nH]cn1 | 41.7 nM
10 | N/C(=N\C(=O)CCCCCCCCC(=O)/N=C(\N)NCCCc1c[nH]cn1)NCCCc1c[nH]cn1 | 8.51 nM
11 | Cc1nc(N)sc1CCCN/C(N)=N/C(=O)CCCCCCCCC(=O)/N=C(\N)NCCCc1c[nH]cn1 | 8.51 nM
12 | N/C(=N\C(=O)CCCCC(=O)/N=C(\N)NCCCc1c[nH]cn1)NCCCc1c[nH]cn1 | 79.4 nM

Molecular target: T2, Histamine H2 receptor (Homo sapiens, UniProt P25021)
T2 sequence (P25021 whole entry): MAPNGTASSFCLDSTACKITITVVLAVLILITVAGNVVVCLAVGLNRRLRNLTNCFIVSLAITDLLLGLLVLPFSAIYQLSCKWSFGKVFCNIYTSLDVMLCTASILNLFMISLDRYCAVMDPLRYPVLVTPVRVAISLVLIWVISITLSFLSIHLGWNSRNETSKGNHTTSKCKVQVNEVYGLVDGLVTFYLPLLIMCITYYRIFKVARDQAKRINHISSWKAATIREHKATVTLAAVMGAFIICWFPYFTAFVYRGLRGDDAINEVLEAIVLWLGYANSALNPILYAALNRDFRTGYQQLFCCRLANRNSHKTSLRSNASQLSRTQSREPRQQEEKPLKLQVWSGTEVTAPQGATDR
Experiment: Intrinsic agonist activity at human H2R-Gsalphas expressed in Sf9 cells by steady state GTPase activity assay relative to histamine
Assay type: functional
Conditions: not given
Procedure, shortened: (§3)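 Steady-state GTPase assay with Sf9 membranes (5–20 µg protein) expressing hH2R- or gpH2R-Gsαs, in 50 mM Tris-HCl pH 7.4. Mix: 1.0 mM MgCl2, 100 µM EDTA, 100 nM GTP, 100 µM AppNHp, 5 mM creatine phosphate, creatine kinase, 0.2% BSA, ligand 0.1 nM–10 µM. After 2 min at 25 °C, [γ-32P]GTP or [γ-33P]GTP was added and reacted 20 min at 25 °C. Charcoal stop; released Pi counted. Emax referenced to histamine (1.0). Two to six experiments, duplicate.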

Row | Compound | Intrinsic activity
13 | Cc1nc(N)sc1CCCN/C(N)=N/C(=O)CCCCCCCCCCCCCCC(=O)/N=C(\N)NCCCc1sc(N)nc1C | 0.12
14 | N/C(=N\C(=O)CCCCCCC(=O)/N=C(\N)NCCCc1c[nH]cn1)NCCCc1c[nH]cn1 | 0.77
15 | N/C(=N\C(=O)CCCCCCCCC(=O)/N=C(\N)NCCCc1c[nH]cn1)NCCCc1c[nH]cn1 | 0.81
16 | Cc1nc(N)sc1CCCN/C(N)=N/C(=O)CCCCCCCCC(=O)/N=C(\N)NCCCc1c[nH]cn1 | 0.76
17 | N/C(=N\C(=O)CCCCCCC(=O)/N=C(\N)NCCCc1cnc(N)s1)NCCCc1cnc(N)s1 | 0.79
18 | N/C(=N\C(=O)CCCCC(=O)/N=C(\N)NCCCc1c[nH]cn1)NCCCc1c[nH]cn1 | 0.68

Molecular target: T2, Histamine H2 receptor
Experiment: Agonist activity at human H2R-Gsalphas expressed in Sf9 cells at 0.1 nM to 10 uM by steady state GTPase activity assay
Conditions: not given

Row | Compound | EC50
19 | N/C(=N\C(=O)CCCCCCC(=O)/N=C(\N)NCCCc1c[nH]cn1)NCCCc1c[nH]cn1 | 56.2 nM

Molecular target: T2, Histamine H2 receptor
Experiment: Potency index, ratio of pEC50 for compound to pEC50 for histamine at human H2R-Gsalphas expressed in Sf9 cells at 0.1 nM to 10 uM by steady state GTPase activity assay
Conditions: not given
Procedure, shortened: (§4)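 Sf9 membranes expressing human or guinea pig H2R-Gsαs fusion protein, 1.0 mM MgCl2, ATP, 100 nM GTP, AppNHp, creatine phosphate/kinase, BSA, Tris pH 7.4. Agonists 0.1 nM–10 μM, [γ-32P/33P]GTP hydrolysis 20 min at 25 °C, Pi counted. Curves fit by sigmoidal nonlinear regression. Potency given relative to histamine (set to 1.0). Two to six independent experiments in duplicate.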

Row | Compound | Ratio
20 | N/C(=N\C(=O)CCCCCCC(=O)/N=C(\N)NCCCc1c[nH]cn1)NCCCc1c[nH]cn1 | 22.4

Molecular target: Histamine H2 receptor (Cavia porcellus) (UniProt P47747)
Sequence (P47747 whole entry): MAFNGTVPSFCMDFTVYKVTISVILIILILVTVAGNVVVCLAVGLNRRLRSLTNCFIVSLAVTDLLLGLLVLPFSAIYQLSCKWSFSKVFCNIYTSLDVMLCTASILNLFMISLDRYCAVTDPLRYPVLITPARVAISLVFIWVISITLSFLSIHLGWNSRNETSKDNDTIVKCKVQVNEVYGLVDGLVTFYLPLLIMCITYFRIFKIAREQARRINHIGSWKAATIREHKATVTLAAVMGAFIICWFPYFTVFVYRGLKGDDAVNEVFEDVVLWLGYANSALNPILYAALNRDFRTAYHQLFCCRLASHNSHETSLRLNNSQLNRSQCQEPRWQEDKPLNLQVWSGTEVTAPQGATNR
Experiment: Intrinsic agonist activity at guinea pig H2R-Gsalphas expressed in Sf9 cells by steady state GTPase activity assay relative to histamine
Assay type: functional
Conditions: not given
Procedure, shortened: as §3

Row | Compound | Intrinsic activity
21 | Cc1nc(N)sc1CCCN/C(N)=N/C(=O)CCCCCCCCCCCCCCC(=O)/N=C(\N)NCCCc1sc(N)nc1C | 0.51
22 | N/C(=N\C(=O)CCCCCCC(=O)/N=C(\N)NCCCc1c[nH]cn1)NCCCc1c[nH]cn1 | 1.18
23 | N/C(=N\C(=O)CCCCCCCCC(=O)/N=C(\N)NCCCc1c[nH]cn1)NCCCc1c[nH]cn1 | 0.98
24 | Cc1nc(N)sc1CCCN/C(N)=N/C(=O)CCCCCCCCC(=O)/N=C(\N)NCCCc1c[nH]cn1 | 1.01
25 | N/C(=N\C(=O)CCCCCCC(=O)/N=C(\N)NCCCc1cnc(N)s1)NCCCc1cnc(N)s1 | 1
26 | N/C(=N\C(=O)CCCCC(=O)/N=C(\N)NCCCc1c[nH]cn1)NCCCc1c[nH]cn1 | 1

Molecular target: Histamine H2 receptor (Cavia porcellus, UniProt P47747)
Sequence (P47747 whole entry): as above
Experiment: Agonist activity at guinea pig H2R-Gsalphas expressed in Sf9 cells at 0.1 nM to 10 uM by steady state GTPase activity assay
Assay type: functional
Conditions: read-out: pEC50 (converted)
Procedure, shortened: as §3, with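 “counted.” for “counted. Emax referenced to histamine (1.0).”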

Row | Compound | EC50
27 | N/C(=N\C(=O)CCCCCCC(=O)/N=C(\N)NCCCc1c[nH]cn1)NCCCc1c[nH]cn1 | 3.24 nM

Molecular target: Histamine H2 receptor (Cavia porcellus) (UniProt P47747)
Experiment: Potency index, ratio of pEC50 for compound to pEC50 for histamine at guinea pig H2R-Gsalphas expressed in Sf9 cells at 0.1 nM to 10 uM by steady state GTPase activity assay
Conditions: not given
Procedure, shortened: as §4

Row | Compound | Ratio
28 | N/C(=N\C(=O)CCCCCCC(=O)/N=C(\N)NCCCc1c[nH]cn1)NCCCc1c[nH]cn1 | 372

Test system: not listed separately
Experiment: Selectivity index, ratio of EC50 for human H2R-Gsalphas to EC50 for guinea pig H2R-Gsalphas by steady state GTPase activity assay
Conditions: not given

Row | Compound | Ratio EC50
29 | N/C(=N\C(=O)CCCCCCC(=O)/N=C(\N)NCCCc1c[nH]cn1)NCCCc1c[nH]cn1 | 17.4

Molecular target: Histamine H2 receptor (Cavia porcellus) (UniProt P47747)
Experiment: Intrinsic agonist activity at H2R in spontaneously beating guinea pig right atrium assessed as increase in heart rate relative to histamine
Assay type: functional, tissue-based
Conditions: Cardiac atrium
Procedure, shortened: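 Isolated spontaneously beating guinea pig right atrium. Ligand stocks (10 mM) and dilutions were made in fresh bath fluid. Tissue was washed for 30 min and equilibrated for 15 min. […] Emax is relative to maximal histamine heart-rate increase. Three to five experiments.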

Row | Compound | Intrinsic activity
30 | Cc1nc(N)sc1CCCN/C(N)=N/C(=O)CCCCCCCCCCCCCCC(=O)/N=C(\N)NCCCc1sc(N)nc1C | 0.53
31 | N/C(=N\C(=O)CCCCCCCCC(=O)/N=C(\N)NCCCc1c[nH]cn1)NCCCc1c[nH]cn1 | 0.91

Molecular target: Histamine H1 receptor (Homo sapiens) (UniProt P35367)
Sequence (P35367 whole entry): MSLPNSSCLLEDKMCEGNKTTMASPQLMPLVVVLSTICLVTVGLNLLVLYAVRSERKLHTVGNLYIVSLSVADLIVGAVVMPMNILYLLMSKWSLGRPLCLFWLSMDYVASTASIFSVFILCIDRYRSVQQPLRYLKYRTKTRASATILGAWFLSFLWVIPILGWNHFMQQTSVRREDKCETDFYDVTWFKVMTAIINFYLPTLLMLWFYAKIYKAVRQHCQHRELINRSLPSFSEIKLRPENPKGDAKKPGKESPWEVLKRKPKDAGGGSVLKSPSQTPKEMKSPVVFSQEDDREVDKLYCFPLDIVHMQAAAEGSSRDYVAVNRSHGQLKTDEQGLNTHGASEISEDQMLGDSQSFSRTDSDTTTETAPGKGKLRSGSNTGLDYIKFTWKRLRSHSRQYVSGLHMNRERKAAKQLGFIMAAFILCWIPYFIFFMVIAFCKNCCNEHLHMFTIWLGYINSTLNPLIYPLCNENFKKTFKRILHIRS
Experiment: Antagonist activity at human H1R-RGS4 expressed in Sf9 cells by steady state GTPase activity assay
Assay type: functional
Conditions: not given
Procedure, shortened: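 Sf9 membranes (5–20 μg protein) co-expressing human H1R with RGS4. Reaction with 1.0 mM MgCl2, 100 μM ATP, 100 nM GTP, AppNHp, creatine phosphate/kinase, 0.2% BSA, 50 mM Tris-HCl pH 7.4. Histamine 100 nM with test ligand 10 nM–1 mM. [γ-32P/33P]GTP added, 20 min at 25 °C. Charcoal stop, released Pi counted. pKB from sigmoidal nonlinear fits.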

Row | Compound | pKb
32 | N/C(=N\C(=O)CCCCCCC(=O)/N=C(\N)NCCCc1c[nH]cn1)NCCCc1c[nH]cn1 | 6.7

Molecular target: Histamine H3 receptor (Homo sapiens, UniProt Q9Y5N1)
Sequence (Q9Y5N1 whole entry): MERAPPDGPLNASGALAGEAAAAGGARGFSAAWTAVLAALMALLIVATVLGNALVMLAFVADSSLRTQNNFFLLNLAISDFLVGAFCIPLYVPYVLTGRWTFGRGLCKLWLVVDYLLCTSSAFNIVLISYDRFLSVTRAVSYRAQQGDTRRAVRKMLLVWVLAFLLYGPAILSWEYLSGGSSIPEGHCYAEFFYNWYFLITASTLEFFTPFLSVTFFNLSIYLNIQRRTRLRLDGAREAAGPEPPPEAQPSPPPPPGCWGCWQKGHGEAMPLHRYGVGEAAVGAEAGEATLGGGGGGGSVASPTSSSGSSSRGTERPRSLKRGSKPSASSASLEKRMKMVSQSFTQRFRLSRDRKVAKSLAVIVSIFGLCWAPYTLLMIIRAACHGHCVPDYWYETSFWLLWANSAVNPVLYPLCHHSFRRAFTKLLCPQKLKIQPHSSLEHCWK
Experiment: Agonist activity at human H3R-Galphai2-Gbeta1gamma2-RGS4 expressed in Sf9 cells 0.1 nM to 1 mM by steady state GTPase activity assay
Assay type: functional
Conditions: not given

Row | Compound | EC50
33 | N/C(=N\C(=O)CCCCCCC(=O)/N=C(\N)NCCCc1c[nH]cn1)NCCCc1c[nH]cn1 | 4.17 nM
34 | N/C(=N\C(=O)CCCCCCCCC(=O)/N=C(\N)NCCCc1c[nH]cn1)NCCCc1c[nH]cn1 | 1.78 nM
35 | Cc1nc(N)sc1CCCN/C(N)=N/C(=O)CCCCCCCCC(=O)/N=C(\N)NCCCc1c[nH]cn1 | 2.88 nM
36 | N/C(=N\C(=O)CCCCC(=O)/N=C(\N)NCCCc1c[nH]cn1)NCCCc1c[nH]cn1 | > 10000 nM

Test system: not listed separately
Experiment: Agonist activity at guinea pig H2R hE2 loop Gsalphas mutant containing human H2 receptor E2 loop expressed in Sf9 cells by steady state GTPase activity assay
Assay type: functional
Conditions: Cavia porcellus
Procedure, shortened: as §2

Row | Compound | Activity
37 | Cc1nc(N)sc1CCCN/C(N)=N/C(=O)CCCCCCCCCCCCCCC(=O)/N=C(\N)NCCCc1sc(N)nc1C | Active
38 | N/C(=N\C(=O)CCCCCCCCC(=O)/N=C(\N)NCCCc1c[nH]cn1)NCCCc1c[nH]cn1 | Active
39 | Cc1nc(N)sc1CCCN/C(N)=N/C(=O)CCCCCCCCC(=O)/N=C(\N)NCCCc1c[nH]cn1 | Active
40 | N/C(=N\C(=O)CCCCCCC(=O)/N=C(\N)NCCCc1cnc(N)s1)NCCCc1cnc(N)s1 | Active
